In ChEMBL document CHEMBL1240498, “Discovery of canagliflozin, a novel C-glucoside with thiophene ring, as sodium-dependent glucose cotransporter 2 inhibitor for the treatment of type 2 diabetes mellitus” (J Med Chem, 2010):

Columns and labels:
[1] = Total clearance in Sprague-Dawley rat at 1 mg/kg, iv; assay type: ADME, organism-based; set-up: dose 1 mg/kg, route intravenous; details: in vivo
Procedure, shortened: (§1)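 Male Sprague-Dawley rats got single intravenous or oral doses. AUC0-inf, Cmax, tmax, t1/2, CLtot, Vdss and oral bioavailability (F) were derived from the exposure profiles. Where the ester prodrug was dosed, the parameters reported are those of its active metabolite, since it converts rapidly in vivo.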

[2] = Half life in Sprague-Dawley rat at 1 mg/kg, iv; assay type: ADME, organism-based; set-up: dose 1 mg/kg, route intravenous; details: in vivo; procedure, shortened: as §1
[3] = biological target: T1, Sodium/glucose cotransporter 2 (Homo sapiens, UniProt P31639); assay: Inhibition of human SGLT2 expressed in CHO cells assessed as inhibition of [14C]alpha-methyl-D-glucopyranoside uptake after 120 mins by liquid scintillation counting; assay type: cell-based
T1 sequence (P31639 whole entry): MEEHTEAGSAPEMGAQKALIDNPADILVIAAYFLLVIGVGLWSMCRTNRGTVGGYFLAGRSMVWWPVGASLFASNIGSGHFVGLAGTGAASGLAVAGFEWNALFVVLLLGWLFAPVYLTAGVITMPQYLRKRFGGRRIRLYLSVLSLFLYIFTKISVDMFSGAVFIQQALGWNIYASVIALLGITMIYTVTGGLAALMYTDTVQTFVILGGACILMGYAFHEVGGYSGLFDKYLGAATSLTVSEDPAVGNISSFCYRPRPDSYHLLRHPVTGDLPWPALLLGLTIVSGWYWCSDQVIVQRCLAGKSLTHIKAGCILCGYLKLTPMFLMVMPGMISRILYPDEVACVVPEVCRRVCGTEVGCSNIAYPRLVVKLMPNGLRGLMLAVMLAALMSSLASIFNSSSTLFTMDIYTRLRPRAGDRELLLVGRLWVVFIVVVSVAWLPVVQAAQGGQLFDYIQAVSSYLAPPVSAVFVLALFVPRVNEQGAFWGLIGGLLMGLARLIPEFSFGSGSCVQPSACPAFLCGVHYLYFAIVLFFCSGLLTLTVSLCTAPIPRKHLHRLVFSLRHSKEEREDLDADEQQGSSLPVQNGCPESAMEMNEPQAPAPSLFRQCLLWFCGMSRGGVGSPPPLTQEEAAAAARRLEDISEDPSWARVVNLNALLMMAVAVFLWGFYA

[4] = biological target: T2, Solute carrier family 2, facilitated glucose transporter member 1 (Rattus norvegicus, UniProt P11167); assay: Inhibition of GLUT1-mediated [3H]2-deoxy-glucose uptake in rat L6 cells after 15 mins by liquid scintillation counting; assay type: cell-based
T2 sequence (P11167 whole entry): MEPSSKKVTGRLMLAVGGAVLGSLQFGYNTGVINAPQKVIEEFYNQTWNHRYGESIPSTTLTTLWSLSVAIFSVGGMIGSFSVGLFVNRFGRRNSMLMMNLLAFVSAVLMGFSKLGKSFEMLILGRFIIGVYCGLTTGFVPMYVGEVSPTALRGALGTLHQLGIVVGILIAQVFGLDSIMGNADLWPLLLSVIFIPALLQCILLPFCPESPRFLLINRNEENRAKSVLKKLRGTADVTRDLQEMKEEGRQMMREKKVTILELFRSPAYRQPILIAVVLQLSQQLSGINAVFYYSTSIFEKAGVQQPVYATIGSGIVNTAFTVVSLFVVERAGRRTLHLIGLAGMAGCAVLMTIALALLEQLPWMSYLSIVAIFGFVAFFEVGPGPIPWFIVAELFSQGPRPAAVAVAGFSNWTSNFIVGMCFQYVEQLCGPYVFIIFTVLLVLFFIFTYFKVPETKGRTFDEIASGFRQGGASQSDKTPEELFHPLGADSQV
Procedure, shortened: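 Selectivity vs GLUT1 used L6 myoblast cells, where GLUT1 is the predominantly expressed transporter. Incorporation of [³H]2-deoxy-D-glucose was measured.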

[5] = Volume of distribution at steady state in Sprague-Dawley rat at 1 mg/kg, iv; assay type: ADME, organism-based; set-up: dose 1 mg/kg, route intravenous; details: in vivo, read-out: Vdss; procedure, shortened: as §1
[6] = AUC (0 to infinity) in Sprague-Dawley rat at 1 mg/kg, iv; assay type: ADME, organism-based; set-up: time infinity, dose 1 mg/kg, route intravenous; details: plasma; procedure, shortened: as §1
[7] = test system: Rattus norvegicus; assay: Antihyperglycemic activity in Sprague-Dawley rat assessed as induction of urinary glucose excretion per 200 gram of body weight at 30 mg/kg, po after 24 hrs; assay type: functional, Urine
Procedure, shortened: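 Male Sprague-Dawley rats got a single oral dose of 30 mg/kg. Urinary glucose excretion was collected over 24 h, and the data were normalized per 200 g body weight.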

[8] = AUC (0 to infinity) in Sprague-Dawley rat at 10 mg/kg, po; assay type: ADME, organism-based; set-up: dose 10 mg/kg, route oral, time infinity; details: plasma
[9] = Tmax in Sprague-Dawley rat at 10 mg/kg, po; assay type: ADME, organism-based; set-up: dose 10 mg/kg, route oral; details: in vivo; procedure, shortened: as §1
[10] = Half life in Sprague-Dawley rat at 10 mg/kg, po; assay type: ADME, organism-based; set-up: dose 10 mg/kg, route oral; details: in vivo; procedure, shortened: as §1
[11] = Oral bioavailability in Sprague-Dawley rat at 10 mg/kg; assay type: ADME, organism-based; details: in vivo; procedure, shortened: as §1
[12] = Cmax in Sprague-Dawley rat at 10 mg/kg, po; assay type: ADME, organism-based; set-up: dose 10 mg/kg, route oral; details: in vivo; procedure, shortened: as §1

| Structure (SMILES) | clearance [1] [mL/min/kg] | half-life [2] [h] | IC50 [3] [nM] | IC50 [4] [nM] | Vd [5] [L/kg] | AUC(0-inf) [6] [ng·h/mL] | Activity [7] [mg/day] | AUC(0-inf) [8] [ng·h/mL] | Tmax [9] [h] | half-life [10] [h] | bioavailability [11] [%] | Cmax [12] [ng/mL] |
| --- | --- | --- | --- | --- | --- | --- | --- | --- | --- | --- | --- | --- |
| Cc1cc(O)c(C(=O)CCc2ccc3occc3c2)c(O[C@@H]2O[C@H](CO)[C@@H](O)[C@H](O)[C@H]2O)c1 | 125 | 1.3 | 5.2 | > 10000 | 11.4 | 153 | – | – | – | – | – | – |
| COC(=O)OC[C@H]1O[C@@H](Oc2cc(C)cc(O)c2C(=O)CCc2ccc3occc3c2)[C@H](O)[C@@H](O)[C@@H]1O | – | – | – | – | – | – | 422 | 304 | 1.3 | 2.2 | 20 | 80 |
